Experimental data published in ChEMBL document CHEMBL1287651, “Synthesis and in vitro antibacterial activity of fluoroquinolone derivatives containing 3-(N'-alkoxycarbamimidoyl)-4-(alkoxyimino) pyrrolidines” (2010).
Converted amounts (≈) assume the structure as drawn.

Columns and labels:
Assay type in all cases: functional
Klebsiella pneumoniae [1] = experiment: Antibacterial activity against Klebsiella pneumoniae 09-23 after 18 to 24 hrs by twofold serial dilution method
Method in brief: (§1)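 MIC determined by the standard twofold serial dilution method on agar media, screening against Gram-positive and Gram-negative strains. Levofloxacin and gemifloxacin were run alongside as reference drugs.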

Pseudomonas aeruginosa [2] = experiment: Antibacterial activity against Pseudomonas aeruginosa 09-32 after 18 to 24 hrs by twofold serial dilution method; method in brief: as §1
Enterococcus faecium [3] = experiment: Antibacterial activity against Enterococcus faecium 08-7 after 18 to 24 hrs by twofold serial dilution method; method in brief: as §1
Staphylococcus aureus [4] = experiment: Antibacterial activity against methicillin-resistant Staphylococcus aureus 08-1 after 18 to 24 hrs by twofold serial dilution method
Method in brief: (§2)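 Standard twofold serial agar dilution method on agar media for MIC determination. Screened against representative Gram-positive and Gram-negative strains. Levofloxacin and GMFX served as control drugs.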

Pseudomonas aeruginosa [5] = experiment: Antibacterial activity against Pseudomonas aeruginosa 09-35 after 18 to 24 hrs by twofold serial dilution method; method in brief: as §1
Staphylococcus aureus [6] = experiment: Antibacterial activity against methicillin-sensitive Staphylococcus aureus 08-2 after 18 to 24 hrs by twofold serial dilution method; method in brief: as §2
Escherichia coli [7] = experiment: Antibacterial activity against Escherichia coli 08-21 after 18 to 24 hrs by twofold serial dilution method; method in brief: as §1
Klebsiella pneumoniae [8] = experiment: Antibacterial activity against Klebsiella pneumoniae 09-22 after 18 to 24 hrs by twofold serial dilution method; method in brief: as §1
Streptococcus pneumoniae [9] = experiment: Antibacterial activity against Streptococcus pneumoniae 08-2 after 18 to 24 hrs by twofold serial dilution method; method in brief: as §1
Pseudomonas aeruginosa [10] = experiment: Antibacterial activity against Pseudomonas aeruginosa 09-34 after 18 to 24 hrs by twofold serial dilution method; method in brief: as §1
Escherichia coli [11] = experiment: Antibacterial activity against Escherichia coli 08-22 after 18 to 24 hrs by twofold serial dilution method; method in brief: as §1
Streptococcus pneumoniae [12] = experiment: Antibacterial activity against Streptococcus pneumoniae 08-4 after 18 to 24 hrs by twofold serial dilution method; method in brief: as §1
Staphylococcus aureus [13] = experiment: Antibacterial activity against Staphylococcus aureus ATCC […] after 18 to 24 hrs by twofold serial dilution method; method in brief: as §1
Enterococcus faecalis [14] = experiment: Antibacterial activity against Enterococcus faecalis 08-12 after 18 to 24 hrs by twofold serial dilution method; method in brief: as §1
[15] = system: Staphylococcus epidermidis; experiment: Antibacterial activity against methicillin-resistant Staphylococcus epidermidis 09-2 after 18 to 24 hrs by twofold serial dilution method; method in brief: as §2
Pseudomonas aeruginosa [16] = experiment: Antibacterial activity against Pseudomonas aeruginosa ATCC 27853 after 18 to 24 hrs by twofold serial dilution method; method in brief: as §1
Enterococcus faecalis [17] = experiment: Antibacterial activity against Enterococcus faecalis 08-10 after 18 to 24 hrs by twofold serial dilution method; method in brief: as §1
[18] = system: Staphylococcus epidermidis; experiment: Antibacterial activity against methicillin-resistant Staphylococcus epidermidis 09-4 after 18 to 24 hrs by twofold serial dilution method; method in brief: as §2
Escherichia coli [19] = experiment: Antibacterial activity against Escherichia coli ATCC 25922 after 18 to 24 hrs by twofold serial dilution method; method in brief: as §1
[20] = system: Staphylococcus epidermidis; experiment: Antibacterial activity against methicillin-resistant Staphylococcus epidermidis 09-3 after 18 to 24 hrs by twofold serial dilution method; method in brief: as §2
Klebsiella pneumoniae [21] = experiment: Antibacterial activity against Klebsiella pneumoniae 09-21 after 18 to 24 hrs by twofold serial dilution method; method in brief: as §1
Pseudomonas aeruginosa [22] = experiment: Antibacterial activity against Pseudomonas aeruginosa 09-33 after 18 to 24 hrs by twofold serial dilution method; method in brief: as §1
[23] = system: Staphylococcus epidermidis; experiment: Antibacterial activity against methicillin-sensitive Staphylococcus epidermidis 09-3 after 18 to 24 hrs by twofold serial dilution method; method in brief: as §2
Enterococcus faecium [24] = experiment: Antibacterial activity against Enterococcus faecium 08-2 after 18 to 24 hrs by twofold serial dilution method; method in brief: as §1
[25] = system: Staphylococcus epidermidis; experiment: Antibacterial activity against methicillin-sensitive Staphylococcus epidermidis 09-6 after 18 to 24 hrs by twofold serial dilution method; method in brief: as §2

SMILES	MIC (Klebsiella pneumoniae [1]) [µg/mL]	MIC (Pseudomonas aeruginosa [2]) [µg/mL]	MIC (Enterococcus faecium [3]) [µg/mL]	MIC (Staphylococcus aureus [4]) [µg/mL]	MIC (Pseudomonas aeruginosa [5]) [µg/mL]	MIC (Staphylococcus aureus [6]) [µg/mL]	MIC (Escherichia coli [7]) [µg/mL]	MIC (Klebsiella pneumoniae [8]) [µg/mL]	MIC (Streptococcus pneumoniae [9]) [µg/mL]	MIC (Pseudomonas aeruginosa [10]) [µg/mL]	MIC (Escherichia coli [11]) [µg/mL]	MIC (Streptococcus pneumoniae [12]) [µg/mL]	MIC (Staphylococcus aureus [13]) [µg/mL]	MIC (Enterococcus faecalis [14]) [µg/mL]	MIC [15] [µg/mL]	MIC (Pseudomonas aeruginosa [16]) [µg/mL]	MIC (Enterococcus faecalis [17]) [µg/mL]	MIC [18] [µg/mL]	MIC (Escherichia coli [19]) [µg/mL]	MIC [20] [µg/mL]	other results
CCn1cc(C(=O)O)c(=O)c2cc(F)c(N3C/C(=N\OC)C(/C(N)=N\OC)C3)c(F)c21 (stereo not given)	> 128	> 128	> 128	0.25 (≈ 0.572 µM)	> 128	0.25 (≈ 0.572 µM)	> 128	1 (≈ 2.29 µM)	1 (≈ 2.29 µM)	> 128	> 128	1 (≈ 2.29 µM)	0.25 (≈ 0.572 µM)	> 128	2 (≈ 4.57 µM)	128 (≈ 293 µM)	> 128	0.25 (≈ 0.572 µM)	128 (≈ 293 µM)	0.25 (≈ 0.572 µM)	MIC (Klebsiella pneumoniae [21]): > 128 µg/mL; MIC (Pseudomonas aeruginosa [22]): > 128 µg/mL; MIC [23]: 0.25 µg/mL (≈ 0.572 µM); MIC (Enterococcus faecium [24]): > 128 µg/mL; MIC [25]: 0.5 µg/mL (≈ 1.14 µM)
CCO/N=C(/N)C1CN(c2nc3c(cc2F)c(=O)c(C(=O)O)cn3C2CC2)C/C1=N\OC (stereo not given)	> 128	> 128	> 128	2 (≈ 4.48 µM)	> 128	2 (≈ 4.48 µM)	> 128	16 (≈ 35.8 µM)	> 128	> 128	> 128	> 128	2 (≈ 4.48 µM)	> 128	2 (≈ 4.48 µM)	> 128	> 128	0.125 (≈ 0.28 µM)	> 128	0.25 (≈ 0.56 µM)	MIC (Klebsiella pneumoniae [21]): > 128 µg/mL; MIC (Pseudomonas aeruginosa [22]): > 128 µg/mL; MIC [23]: 0.25 µg/mL (≈ 0.56 µM); MIC (Enterococcus faecium [24]): > 128 µg/mL; MIC [25]: 0.25 µg/mL (≈ 0.56 µM)
CCO/N=C1\CN(c2c(F)cc3c(=O)c(C(=O)O)cn(CCF)c3c2F)CC1/C(N)=N\OC (stereo not given)	> 128	> 128	> 128	4 (≈ 8.52 µM)	> 128	> 128	> 128	> 128	> 128	> 128	> 128	> 128	2 (≈ 4.26 µM)	> 128	> 128	> 128	> 128	0.125 (≈ 0.266 µM)	> 128	0.25 (≈ 0.533 µM)	MIC (Klebsiella pneumoniae [21]): > 128 µg/mL; MIC (Pseudomonas aeruginosa [22]): > 128 µg/mL; MIC [23]: 0.25 µg/mL (≈ 0.533 µM); MIC (Enterococcus faecium [24]): > 128 µg/mL; MIC [25]: 0.25 µg/mL (≈ 0.533 µM)
CCO/N=C1\CN(c2c(F)cc3c(=O)c(C(=O)O)cn(C4CC4)c3c2OC(F)F)CC1/C(N)=N\O (stereo not given)	> 128	128 (≈ 257 µM)	> 128	0.25 (≈ 0.503 µM)	128 (≈ 257 µM)	1 (≈ 2.01 µM)	> 128	8 (≈ 16.1 µM)	8 (≈ 16.1 µM)	> 128	> 128	8 (≈ 16.1 µM)	0.5 (≈ 1.01 µM)	> 128	1 (≈ 2.01 µM)	128 (≈ 257 µM)	> 128	1 (≈ 2.01 µM)	128 (≈ 257 µM)	1 (≈ 2.01 µM)	MIC (Klebsiella pneumoniae [21]): > 128 µg/mL; MIC (Pseudomonas aeruginosa [22]): > 128 µg/mL; MIC [23]: 1 µg/mL (≈ 2.01 µM); MIC (Enterococcus faecium [24]): > 128 µg/mL; MIC [25]: 0.25 µg/mL (≈ 0.503 µM)
CO/N=C1\CN(c2c(F)cc3c(=O)c(C(=O)O)cn4c3c2OC[C@@H]4C)CC1/C(N)=N\OC (stereo not given in full)	> 128	8 (≈ 17.9 µM)	128 (≈ 286 µM)	0.25 (≈ 0.559 µM)	8 (≈ 17.9 µM)	0.25 (≈ 0.559 µM)	> 128	0.5 (≈ 1.12 µM)	16 (≈ 35.8 µM)	> 128	> 128	0.25 (≈ 0.559 µM)	0.125 (≈ 0.279 µM)	> 128	0.25 (≈ 0.559 µM)	4 (≈ 8.94 µM)	> 128	0.25 (≈ 0.559 µM)	128 (≈ 286 µM)	0.25 (≈ 0.559 µM)	MIC (Klebsiella pneumoniae [21]): > 128 µg/mL; MIC (Pseudomonas aeruginosa [22]): > 128 µg/mL; MIC [23]: 0.25 µg/mL (≈ 0.559 µM); MIC (Enterococcus faecium [24]): 128 µg/mL (≈ 286 µM); MIC [25]: 0.25 µg/mL (≈ 0.559 µM)
CCO/N=C1\CN(c2c(F)cc3c(=O)c(C(=O)O)cn4c3c2OC[C@@H]4C)CC1/C(N)=N\OC (stereo not given in full)	> 128	> 128	> 128	0.25 (≈ 0.542 µM)	> 128	0.25 (≈ 0.542 µM)	> 128	1 (≈ 2.17 µM)	> 128	> 128	> 128	0.25 (≈ 0.542 µM)	0.25 (≈ 0.542 µM)	> 128	0.25 (≈ 0.542 µM)	> 128	0.5 (≈ 1.08 µM)	0.25 (≈ 0.542 µM)	128 (≈ 277 µM)	0.125 (≈ 0.271 µM)	MIC (Klebsiella pneumoniae [21]): > 128 µg/mL; MIC (Pseudomonas aeruginosa [22]): > 128 µg/mL; MIC [23]: 0.25 µg/mL (≈ 0.542 µM); MIC (Enterococcus faecium [24]): > 128 µg/mL; MIC [25]: 0.5 µg/mL (≈ 1.08 µM)
